UBC9 SUMO inh: inhibitors of human SUMOylation (UBC9); P63279; HTRF SUMOylation assay, SAE1/SAE2 + UBC9, in vitro; inhibition, % at 35 µM; 0.36% of 290,000 active; AID 2006; in the data active = inhibition above about 50%, passing the limit was not always enough
A3G deaminase: blocks human APOBEC3G single-stranded DNA deamination; Q9HC16; recombinant A3G, ssDNA deamination FAM/TAMRA fluorescence; inhibition, % at 20 µM; 0.28% of 330,000 active;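 active = inhibition of at least 40% at 20 µM, with no more than 30% in the related APOBEC3A deaminase screen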;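 also: plate controls were DMSO wells with A3G for no effect and wells lacking A3G enzyme for full effect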
Target sequence (Q9HC16 whole entry, looked up): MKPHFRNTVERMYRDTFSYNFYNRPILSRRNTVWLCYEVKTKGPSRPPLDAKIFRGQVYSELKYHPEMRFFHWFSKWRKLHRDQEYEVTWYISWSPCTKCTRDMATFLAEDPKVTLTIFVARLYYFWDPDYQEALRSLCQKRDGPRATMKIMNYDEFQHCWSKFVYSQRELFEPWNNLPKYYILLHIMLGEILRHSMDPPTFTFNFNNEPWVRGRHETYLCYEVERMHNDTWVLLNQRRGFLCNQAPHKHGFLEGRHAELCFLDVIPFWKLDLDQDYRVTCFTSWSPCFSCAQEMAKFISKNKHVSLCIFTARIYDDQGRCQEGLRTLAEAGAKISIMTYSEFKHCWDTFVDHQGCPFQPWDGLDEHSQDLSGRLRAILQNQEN
HKDC1 inhibitor: blocks human hexokinase HKDC1 activity. inhibition, % at 20 µM. recombinant HKDC1, G6PDH/diaphorase resazurin coupled fluorescence. Q2TB90. 0.16% of 340,000 active;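 active = inhibition above about 35% when tested at 20 µM, limit read from the data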;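 also: plate controls were DMSO wells with enzyme for no effect and DMSO wells lacking enzyme for full effect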
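Incubation: 90 min at room temperature in dark / Material: recombinant HKDC1 (HK5) hexokinase enzyme, produced in-house / Quantity: enzyme 5 µg/mL final / Compound: one dose of 20 µM, 1% DMSO / Reagent: glucose and ATP substrates / Buffer or medium: Tris pH 8.0 buffer with MgCl2, Tween-20, BSA, BME / Technique: resorufin fluorescence at 613 nm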
PfM18AAP inh-1: blocks P. falciparum M18 aspartyl aminopeptidase | recombinant PfM18AAP, H-Glu-NHMec fluorogenic cleavage | 1.2% of 290,000 active | inhibition, % at 7.35 µM;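 active = inhibition above the campaign mean inhibition over all tested compounds plus 3 SD, cut at about 28% in these data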;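 also: 0% = plate median of test compound wells and 100% = 2 mM ZnCl2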
A3A deaminase: human APOBEC3A DNA deaminase inhibition; recombinant A3A, FAM/TAMRA ssDNA deamination fluorescence; 0.41% of 330,000 active; P31941; inhibition, % at 20 µM;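 active = at least 40% inhibition at 20 µM here, with at most 30% in a related deaminase screen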;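 also: plate controls were A3A with DMSO for no effect and wells lacking A3A enzyme for full effect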
PfGluPho inh: PfG6PD (Plasmodium falciparum) enzyme inhibition; PfGluPho enzyme, NADPH resazurin-diaphorase fluorescence; inhibition, % at 20 µM; 0.78% of 350,000 active; AID 504690;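 active = inhibition reaching at least a set limit at 20 µM in the primary screen, cut at about 59% in these data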;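 also: 0% = DMSO wells with substrate and 100% = DMSO wells lacking glucose-6-phosphate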
PfM18AAP inh-2: confirmation of Plasmodium falciparum M18 aspartyl aminopeptidase inhibitors. shares compounds with PfM18AAP inh-1. recombinant PfM18AAP, H-Glu-NHMec fluorogenic cleavage. inhibition, % at 7.35 µM. 28% of 2,400 active. AID 2170;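 active = mean inhibition over replicate wells above the hit cutoff set for the earlier primary screen, cut at about 29% in these data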;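 also: 0% = median of test compound wells and 100% = 2 mM ZnCl2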
CTSL1 confirm: Cathepsin L (human) inhibition, confirmation; shares compounds with PfM18AAP inh-1; purified cathepsin L1, Z-Leu-Arg-MCA fluorescence; inhibition, % at 5.96 µM; 2,400 tested, under 10 active;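 active = average inhibition across replicates above the hit cutoff set in the earlier primary screen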;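 also: 0% = median of test compound wells and 100% = Z-Phe-Ala-diazomethylketone 1 µM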
An asterisk follows results filed as active; nt = not tested or not shown. Most compounds without a hit are left out; they make up all but 2.4% or so of the library.

SMILES	UBC9 SUMO inh	A3G deaminase	HKDC1 inhibitor	PfM18AAP inh-1	A3A deaminase	PfGluPho inh	PfM18AAP inh-2	CTSL1 confirm
Cc1ccc(S(=O)(=O)N2CCC(C(=O)C3C(=O)CC(C)(C)CC3=O)CC2)cc1	5	-3	-10	-11	-1	-3	nt	nt
CCCCn1cnc2c(=S)nc(N)[nH]c21	-7	-7	-2	40*	-7	48	-10	-5
NC(=S)NN=Cc1nccc2c(C(F)(F)C(F)(F)C(F)(F)F)cccc12	nt	nt	nt	nt	nt	-17	nt	nt
COc1ccc(-n2cc(-c3ccc(OC)c(OC)c3)[nH]c2=S)cc1	-5	-6	-3	41*	0	56	4	10
Cc1ccc(-n2c(O)c(/C=N/n3cnnc3)c3ccccc3c2=O)cc1	15	-4	2	71*	-2	-17	64*	-2
CC[n+]1c(C)sc2cc(OC)ccc21	7	31	-7	37*	45	38	-20	1
O=C(NNc1nc2ccccc2o1)c1ccccc1	-10	-3	0	41*	3	-2	0	0
Cc1ccc2cc(C)c(SCC#N)nc2c1	-15	-4	5	0	-1	12	nt	nt
COCCn1c(SCC(=O)N2CCCc3ccccc32)nnc1-c1ccco1	4	-7	5	-16	-10	4	nt	nt
Cc1c(C(=O)N(C)C)sc(NC(=O)c2cc([N+](=O)[O-])cc([N+](=O)[O-])c2)c1C#N	-7	2	0	9	5	-4	nt	nt
Cn1c(=O)c2c(nc(-n3ccnc3)n2C)n(C)c1=O	16	-8	-4	-7	-3	-7	nt	nt
Cc1nn(-c2ccc(Br)cc2)c(=O)c2ccccc12	-7	-6	0	10	1	-7	nt	nt
Cc1cc(O)ccc1N/C=C(\C#N)c1nc2ccccc2o1	10	0	-6	2	2	-13	nt	nt
Cc1ccc(/C=N/NC(=O)CSc2nc3ccccc3s2)o1	-8	2	-4	-2	6	41	nt	nt
O=C(CSc1ncn[nH]1)N1N=C(c2ccc(Cl)cc2)CC1c1ccco1 (stereo not given)	-4	-5	-9	42*	0	-12	-7	-1
O=C(CC(O)(c1ccccc1)c1ccccc1)Nc1ccccn1	nt	nt	3	nt	nt	-5	nt	nt
Cc1ccc(C(=O)COC(=O)COc2ccccc2C)cc1	-16	14	2	0	0	-1	nt	nt
CCOc1ccc(Nc2oc(-c3cccc(Cl)c3)nc2C#N)cc1	13	-3	-8	7	0	4	nt	nt
O=C1NC(=S)CN1c1ccccc1	20	8	1	42*	2	43	13	-4
CC(C)N=c1scc(-c2ccco2)n1/N=C/c1ccc(O)c(O)c1	-9	-2	6	45*	0	12	49*	0
CC(C)CCNC(=S)Nc1ccccn1	7	2	-1	33*	0	29	6	2
Cc1ccc(COn2nnc3ccc(S(=O)(=O)N4CCOCC4)cc32)cc1	nt	-2	-1	nt	-1	0	nt	nt
Cc1cc(NN)nc(NS(=O)(=O)c2ccccc2)n1	9	-8	7	35*	-3	-7	4	-4
O=C(CSc1nc2ccccc2s1)N1c2ccccc2Sc2ccccc21	17	-6	5	2	-4	4	nt	nt
CN1CCC2(CC1)N=C(c1ccc(F)cc1)C(=S)N2C(=O)c1ccccc1	-3	-13	6	33*	-2	48	-39	-2
Cc1c(C)n(C(=O)CSc2ncn[nH]2)c2ccccc12	10	-6	0	83*	0	0	52*	6

Bioassay records deposited in PubChem BioAssay by several laboratories.
